Laboratory results: ChEMBL document CHEMBL1150216, “Flavonol glycosides and steroidal saponins from the leaves of Cestrum nocturnum and their cytotoxicity” (J Nat Prod, 2001)
In brackets after ≈: the same amount, converted by molar mass.

Assays:
HSC-2 = assay: Cytotoxicity against human HSC2 cells after 24 by MTT assay; format: functional; settings: read-out: LD50 (the source's name)
[1] = Cytotoxicity against human HGF cells after 24 by MTT assay; format: cell-based; settings: read-out: LD50 (the source's name)
Method in brief: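 Primary human gingival fibroblasts from a healthy person's gingival biopsy, explant-cultured in α-MEM with 30% FBS and antibiotics, used at passages 5–7. Cells were seeded at 6×10^3 into 96-well plates for 24 h, PBS-washed, and exposed to compound for 24 h. Viability was read by MTT (0.2 mg/mL, 4 h), DMSO lysis and A540, giving LD50 in µg/mL.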

C[C@@H]1CC[C@@]2(OC1)O[C@H]1C[C@H]3[C@@H]4CC=C5C[C@@H](O[C@@H]6O[C@H](CO)[C@H](O[C@@H]7O[C@H](CO)[C@@H](O)[C@H](O[C@@H]8OC[C@@H](O)[C@H](O)[C@H]8O)[C@H]7O[C@@H]7O[C@H](CO)[C@@H](O)[C@H](O)[C@H]7O)[C@H](O)[C@H]6O)[C@H](O)C[C@]5(C)[C@H]4CC[C@]3(C)[C@H]1[C@@H]2C
CC50 (HSC-2): 12 µg/mL (≈ 11.4 µM) | CC50 [1]: 37 µg/mL (≈ 35.3 µM)

C[C@@H]1CC[C@@]2(OC1)O[C@H]1C[C@H]3[C@@H]4CC=C5C[C@@H](O[C@@H]6O[C@H](CO)[C@H](O[C@@H]7O[C@H](CO)[C@@H](O)[C@H](O[C@@H]8OC[C@@H](O)[C@H](O)[C@H]8O)[C@H]7O[C@@H]7O[C@H](CO)[C@@H](O)[C@H](O[C@@H]8O[C@H](CO)[C@@H](O)[C@H](O)[C@H]8O)[C@H]7O)[C@H](O)[C@H]6O)[C@H](O)C[C@]5(C)[C@H]4CC[C@]3(C)[C@H]1[C@@H]2C
CC50 (HSC-2): 2.7 µg/mL (≈ 2.23 µM) | CC50 [1]: 31 µg/mL (≈ 25.6 µM)

C[C@@H]1CC[C@@]2(OC1)O[C@H]1C[C@H]3[C@@H]4CC=C5C[C@@H](O[C@@H]6O[C@H](CO)[C@@H](O[C@@H]7O[C@@H](C)[C@H](O[C@@H]8O[C@@H](C)[C@H](O)[C@@H](O)[C@H]8O)[C@@H](O)[C@H]7O)[C@H](O)[C@H]6O[C@@H]6O[C@@H](C)[C@H](O)[C@@H](O)[C@H]6O)[C@H](O)C[C@]5(C)[C@H]4CC[C@]3(C)[C@H]1[C@@H]2C
CC50 (HSC-2): 5.5 µg/mL (≈ 5.33 µM) | CC50 [1]: 9.1 µg/mL (≈ 8.82 µM)

C[C@@H]1CC[C@@]2(OC1)O[C@H]1C[C@H]3[C@@H]4CC=C5C[C@@H](O[C@@H]6O[C@H](CO)[C@H](O[C@@H]7O[C@H](CO)[C@@H](O)[C@H](O[C@@H]8OC[C@@H](O)[C@H](O)[C@H]8O)[C@H]7O[C@@H]7O[C@H](CO)[C@@H](O)[C@H](O)[C@H]7O)[C@H](O)[C@H]6O)[C@H](O)C[C@]5(C)[C@H]4CC[C@]3(C)[C@@]1(O)[C@@H]2C
CC50 (HSC-2): 13 µg/mL (≈ 12.2 µM) | CC50 [1]: 58 µg/mL (≈ 54.5 µM)

C[C@@H]1CC[C@@]2(OC1)O[C@H]1[C@@H](O)[C@H]3[C@@H]4CC=C5C[C@@H](O[C@@H]6O[C@H](CO)[C@H](O[C@@H]7O[C@H](CO)[C@@H](O)[C@H](O[C@@H]8OC[C@@H](O)[C@H](O)[C@H]8O)[C@H]7O[C@@H]7O[C@H](CO)[C@@H](O)[C@H](O[C@@H]8O[C@H](CO)[C@@H](O)[C@H](O)[C@H]8O)[C@H]7O)[C@H](O)[C@H]6O)[C@H](O)C[C@]5(C)[C@H]4CC[C@]3(C)[C@H]1[C@@H]2C
CC50 (HSC-2): 4.4 µg/mL (≈ 3.59 µM) | CC50 [1]: 22 µg/mL (≈ 17.9 µM)

C[C@@H]1CC[C@@]2(OC1)O[C@H]1C[C@H]3[C@@H]4CC=C5C[C@@H](O[C@@H]6O[C@H](CO)[C@H](O[C@@H]7O[C@H](CO)[C@@H](O)[C@H](O[C@@H]8OC[C@@H](O)[C@H](O)[C@H]8O)[C@H]7O[C@@H]7O[C@H](CO)[C@@H](O)[C@H](O[C@@H]8O[C@H](CO)[C@@H](O)[C@H](O)[C@H]8O)[C@H]7O)[C@H](O)[C@H]6O)[C@H](O)C[C@]5(C)[C@H]4CC[C@]3(C)[C@@]1(O)[C@@H]2C
CC50 (HSC-2): 5.5 µg/mL (≈ 4.48 µM) | CC50 [1]: 34 µg/mL (≈ 27.7 µM)

C[C@@H]1O[C@@H](OC[C@H]2O[C@@H](Oc3c(-c4ccc(O)cc4)oc4cc(O)cc(O)c4c3=O)[C@H](O[C@@H]3OC[C@@H](O)[C@H](O)[C@H]3O)[C@@H](O)[C@@H]2O)[C@H](O)[C@H](O)[C@H]1O [CAMELLIASIDE B]
CC50 (HSC-2): > 400 µg/mL | CC50 [1]: > 400 µg/mL

C[C@@H]1CC[C@@]2(OC1)O[C@H]1C[C@H]3[C@@H]4CC=C5C[C@@H](O[C@@H]6O[C@H](CO)[C@@H](O[C@@H]7O[C@@H](C)[C@H](O[C@@H]8O[C@@H](C)[C@H](O)[C@@H](O)[C@H]8O)[C@@H](O)[C@H]7O)[C@H](O)[C@H]6O[C@@H]6O[C@@H](C)[C@H](O)[C@@H](O)[C@H]6O)CC[C@]5(C)[C@H]4CC[C@]3(C)[C@H]1[C@@H]2C [PENNOGENIN RAHAMNOSYL CHACOTRIOSIDE]
CC50 (HSC-2): 2 µg/mL (≈ 1.97 µM) | CC50 [1]: 2.8 µg/mL (≈ 2.76 µM)
